The record followed here is ChEMBL document CHEMBL4266040, “Structure-Based Engineering of Irreversible Inhibitors against Histone Lysine Demethylase KDM5A” (J Med Chem, 2018).

Usually IC50 stands for the concentration that gives 50% inhibition. As usually defined, the Kd is the constant that tells how readily two partners part at equilibrium.

Active and inactive are the calls of the source. No cut-off for these calls is given here.

Series [1] has as its target Lysine-specific demethylase 6A (Homo sapiens, UniProt O15550). The series is described as follows: Inhibition of KDM6A (880 to 1401 residues) (unknown origin) using H3 ( 21 to 44 residues) K27me3 as substrate preincubated for 15 min followed by substrate addition measured after 15 mins by FDH-coupled demethylase assay.
The target of series [2] is T1, Lysine-specific demethylase 4A (Homo sapiens, UniProt O75164).
T1 sequence (O75164 whole entry): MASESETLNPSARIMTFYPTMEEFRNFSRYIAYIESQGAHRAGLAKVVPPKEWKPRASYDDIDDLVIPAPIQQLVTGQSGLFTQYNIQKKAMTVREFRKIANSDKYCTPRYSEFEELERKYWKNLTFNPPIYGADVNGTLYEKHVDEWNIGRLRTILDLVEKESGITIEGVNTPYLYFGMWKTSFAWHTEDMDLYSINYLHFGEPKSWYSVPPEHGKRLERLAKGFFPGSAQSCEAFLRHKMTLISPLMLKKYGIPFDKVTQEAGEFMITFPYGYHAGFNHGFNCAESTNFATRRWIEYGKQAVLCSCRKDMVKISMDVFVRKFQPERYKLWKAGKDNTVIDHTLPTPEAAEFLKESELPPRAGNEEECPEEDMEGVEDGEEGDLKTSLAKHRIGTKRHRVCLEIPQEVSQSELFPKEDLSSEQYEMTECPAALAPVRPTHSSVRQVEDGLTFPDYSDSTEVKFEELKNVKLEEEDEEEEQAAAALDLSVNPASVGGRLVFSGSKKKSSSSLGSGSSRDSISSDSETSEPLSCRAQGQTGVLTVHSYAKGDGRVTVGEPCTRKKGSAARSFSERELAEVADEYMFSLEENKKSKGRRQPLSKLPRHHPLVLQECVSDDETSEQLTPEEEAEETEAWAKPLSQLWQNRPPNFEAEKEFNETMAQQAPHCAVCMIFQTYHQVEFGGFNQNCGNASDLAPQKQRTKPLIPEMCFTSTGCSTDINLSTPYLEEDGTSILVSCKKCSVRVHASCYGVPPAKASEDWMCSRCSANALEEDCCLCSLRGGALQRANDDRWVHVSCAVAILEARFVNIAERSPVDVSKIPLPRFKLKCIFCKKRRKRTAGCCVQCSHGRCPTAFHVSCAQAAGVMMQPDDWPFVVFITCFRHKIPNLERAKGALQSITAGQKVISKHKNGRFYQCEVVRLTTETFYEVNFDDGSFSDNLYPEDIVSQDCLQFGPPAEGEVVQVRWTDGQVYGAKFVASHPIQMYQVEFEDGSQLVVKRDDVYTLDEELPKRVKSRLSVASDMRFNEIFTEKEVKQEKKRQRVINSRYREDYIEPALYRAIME
The series is described as follows: Inhibition of KDM4A (1 to 350 residues) (unknown origin) using H3 ( 1 to 15 residues) K9me3 as substrate preincubated for 15 min followed by substrate addition measured after 15 mins by FDH-coupled demethylase assay.

For series [3], the target named is T2, Lysine-specific demethylase 5A (Homo sapiens, UniProt P29375). Put plainly: Inhibition of KDM5A ARID/PhD1 domain deletion mutant (1 to 739 residues) (unknown origin) using H3 ( 1 to 24 residues) K4me3 as substrate preincubated for 15 min followed by substrate addition measured after 15 mins by FDH-coupled demethylase assay.
The species named for series [4] is Homo sapiens. Put plainly: Selectivity ratio of IC50 for KDM5A ARID/PhD1 domain deletion mutant (1 to 739 residues) (unknown origin) to IC50 for KDM6A (880 to 1401 residues) (unknown origin).
The species named for series [5] is Homo sapiens. Put plainly: Selectivity ratio of IC50 for KDM4A (1 to 350 residues) (unknown origin) to IC50 for KDM5A ARID/PhD1 domain deletion mutant (1 to 739 residues) (unknown origin).
Series [6] deals with T2, Lysine-specific demethylase 5A. The series is described as follows: Binding affinity to KDM5A ARID/PhD1 domain deletion mutant (1 to 588 residues) (unknown origin) by ITC assay. For orientation: ITC needs no label: the signal is the heat of the interaction.
Series [7] has the same target. Put plainly: Inhibition of KDM5A in human MCF7 cells assessed as effect on H3K4me3 methylation levels at 1 to 10 uM after 30 hrs by Western blot analysis. Format: cell-based. Summed up:
(§1)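 MCF7 breast cancer cells were exposed to compound, with a 0.1% DMSO control, for 30 or 48 h. Total cell lysates were then probed by Western blot with antibodies to histone methylation marks.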
(In general: In western blotting, separated proteins are transferred to a membrane and probed.)

For series [8] the target is unchanged. Put plainly: Inhibition of KDM5A in human MCF7 cells assessed as effect on H3K27me3 methylation levels at 1 to 10 uM after 30 hrs by Western blot analysis. Format: cell-based. Summed up: as §1
Series [9] is described as follows: Metabolic stability in human BT474 cell culture media assessed as parent compound remaining at 10 uM after 24 hrs by LC-MS/MS analysis. In kind it is physicochemical. Conditions: read-out: Stability.
In series [10] the test system is BT-474. The series is described as follows: Growth inhibition of human BT474 cells at 0.11 to 3.5 uM measured every 4 hrs for 300 hrs by IncuCyte live cell imaging method. Format: functional, cell-based. Summed up: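 BT474 cells grown with compound; percent confluence tracked by IncuCyte live-cell imaging every 4 h over 300 h.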
Series [11] can be described thus: Effective permeability of the compound at pH 7.4 by PAMPA. Format: ADME. The method, boiled down:
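PAMPA with a lipid/dodecane artificial membrane and pH 7.4 buffer in donor and acceptor wells. Compounds diluted from 10 mM DMSO stock to 0.05 mM final, 0.5% DMSO. Donor stirred during a 30 min permeation at room temperature. Donor and acceptor concentrations read by UV. Permeability given in 10−6 cm s−1: >100 high, 10–100 moderate, <10 low.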
(PAMPA measures passive passage across an artificial lipid membrane.)

Series [12] has as its target T1, Lysine-specific demethylase 4A. The series is described as follows: Irreversible inhibition of recombinant KDM4A (1 to 350 residues) (unknown origin) expressed in Escherichia coli using H3 (1 to 21 residues) K9me3 as substrate preincubated for 10 mins followed by substrate/alphaKG/(NH4)2Fe(SO4)2 addition measured after 1 hr by alphaLISA assay. The method, boiled down: (§2)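 AlphaLISA using antibody to H3K4 (KDM5B) or H3K9 (KDM4A) methylation to detect demethylation of enzyme-specific histone peptides. Both enzymes are recombinant catalytic domains from E. coli, tested at the same enzyme concentration.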

For series [13], the species on record is Homo sapiens. Put plainly: Selectivity ratio of IC50 for recombinant KDM4A (1 to 350 residues) (unknown origin) to IC50 for recombinant KDM5B ARID/PhD1 domain deletion (1 to 755 residues) (unknown origin). The method, boiled down:
as §2

Sequence of Lysine-specific demethylase 6A (O15550 whole entry, the tested form may be a part): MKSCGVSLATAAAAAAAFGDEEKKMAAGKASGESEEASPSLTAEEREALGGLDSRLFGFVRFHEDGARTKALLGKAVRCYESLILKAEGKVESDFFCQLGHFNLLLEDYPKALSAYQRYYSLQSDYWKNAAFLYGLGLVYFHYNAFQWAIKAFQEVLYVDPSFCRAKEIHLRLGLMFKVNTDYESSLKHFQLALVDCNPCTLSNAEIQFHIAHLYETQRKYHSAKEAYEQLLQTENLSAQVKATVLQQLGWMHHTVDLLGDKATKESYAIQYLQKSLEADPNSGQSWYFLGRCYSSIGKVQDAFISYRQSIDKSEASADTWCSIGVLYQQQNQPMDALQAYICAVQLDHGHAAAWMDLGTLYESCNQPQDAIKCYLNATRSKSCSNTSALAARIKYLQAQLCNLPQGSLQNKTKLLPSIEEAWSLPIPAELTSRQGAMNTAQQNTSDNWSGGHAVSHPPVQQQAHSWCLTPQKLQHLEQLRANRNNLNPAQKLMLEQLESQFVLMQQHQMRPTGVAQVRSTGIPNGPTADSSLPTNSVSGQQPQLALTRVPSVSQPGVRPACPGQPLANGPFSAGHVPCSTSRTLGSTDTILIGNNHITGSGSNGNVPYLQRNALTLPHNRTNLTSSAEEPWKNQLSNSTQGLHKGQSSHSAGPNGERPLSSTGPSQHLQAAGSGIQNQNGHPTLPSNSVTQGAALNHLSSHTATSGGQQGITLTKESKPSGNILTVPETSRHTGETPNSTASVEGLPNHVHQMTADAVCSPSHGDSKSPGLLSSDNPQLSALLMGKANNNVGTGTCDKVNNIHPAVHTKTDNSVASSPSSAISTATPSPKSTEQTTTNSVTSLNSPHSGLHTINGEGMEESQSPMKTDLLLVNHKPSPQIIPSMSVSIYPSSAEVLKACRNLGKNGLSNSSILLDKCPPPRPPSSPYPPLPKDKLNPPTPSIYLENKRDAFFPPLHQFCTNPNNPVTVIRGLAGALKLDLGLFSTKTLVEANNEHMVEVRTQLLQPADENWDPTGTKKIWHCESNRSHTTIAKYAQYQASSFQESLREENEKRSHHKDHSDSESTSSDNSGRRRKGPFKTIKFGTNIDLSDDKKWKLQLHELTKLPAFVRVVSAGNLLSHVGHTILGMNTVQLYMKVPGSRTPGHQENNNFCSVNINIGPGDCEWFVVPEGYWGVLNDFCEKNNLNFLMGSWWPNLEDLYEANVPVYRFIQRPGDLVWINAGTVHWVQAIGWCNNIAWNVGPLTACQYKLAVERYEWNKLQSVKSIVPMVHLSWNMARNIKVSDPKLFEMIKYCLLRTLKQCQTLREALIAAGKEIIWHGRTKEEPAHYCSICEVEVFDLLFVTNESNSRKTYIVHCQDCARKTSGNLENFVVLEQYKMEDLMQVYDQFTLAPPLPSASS
T2 sequence (P29375 whole entry, the tested form may be a part): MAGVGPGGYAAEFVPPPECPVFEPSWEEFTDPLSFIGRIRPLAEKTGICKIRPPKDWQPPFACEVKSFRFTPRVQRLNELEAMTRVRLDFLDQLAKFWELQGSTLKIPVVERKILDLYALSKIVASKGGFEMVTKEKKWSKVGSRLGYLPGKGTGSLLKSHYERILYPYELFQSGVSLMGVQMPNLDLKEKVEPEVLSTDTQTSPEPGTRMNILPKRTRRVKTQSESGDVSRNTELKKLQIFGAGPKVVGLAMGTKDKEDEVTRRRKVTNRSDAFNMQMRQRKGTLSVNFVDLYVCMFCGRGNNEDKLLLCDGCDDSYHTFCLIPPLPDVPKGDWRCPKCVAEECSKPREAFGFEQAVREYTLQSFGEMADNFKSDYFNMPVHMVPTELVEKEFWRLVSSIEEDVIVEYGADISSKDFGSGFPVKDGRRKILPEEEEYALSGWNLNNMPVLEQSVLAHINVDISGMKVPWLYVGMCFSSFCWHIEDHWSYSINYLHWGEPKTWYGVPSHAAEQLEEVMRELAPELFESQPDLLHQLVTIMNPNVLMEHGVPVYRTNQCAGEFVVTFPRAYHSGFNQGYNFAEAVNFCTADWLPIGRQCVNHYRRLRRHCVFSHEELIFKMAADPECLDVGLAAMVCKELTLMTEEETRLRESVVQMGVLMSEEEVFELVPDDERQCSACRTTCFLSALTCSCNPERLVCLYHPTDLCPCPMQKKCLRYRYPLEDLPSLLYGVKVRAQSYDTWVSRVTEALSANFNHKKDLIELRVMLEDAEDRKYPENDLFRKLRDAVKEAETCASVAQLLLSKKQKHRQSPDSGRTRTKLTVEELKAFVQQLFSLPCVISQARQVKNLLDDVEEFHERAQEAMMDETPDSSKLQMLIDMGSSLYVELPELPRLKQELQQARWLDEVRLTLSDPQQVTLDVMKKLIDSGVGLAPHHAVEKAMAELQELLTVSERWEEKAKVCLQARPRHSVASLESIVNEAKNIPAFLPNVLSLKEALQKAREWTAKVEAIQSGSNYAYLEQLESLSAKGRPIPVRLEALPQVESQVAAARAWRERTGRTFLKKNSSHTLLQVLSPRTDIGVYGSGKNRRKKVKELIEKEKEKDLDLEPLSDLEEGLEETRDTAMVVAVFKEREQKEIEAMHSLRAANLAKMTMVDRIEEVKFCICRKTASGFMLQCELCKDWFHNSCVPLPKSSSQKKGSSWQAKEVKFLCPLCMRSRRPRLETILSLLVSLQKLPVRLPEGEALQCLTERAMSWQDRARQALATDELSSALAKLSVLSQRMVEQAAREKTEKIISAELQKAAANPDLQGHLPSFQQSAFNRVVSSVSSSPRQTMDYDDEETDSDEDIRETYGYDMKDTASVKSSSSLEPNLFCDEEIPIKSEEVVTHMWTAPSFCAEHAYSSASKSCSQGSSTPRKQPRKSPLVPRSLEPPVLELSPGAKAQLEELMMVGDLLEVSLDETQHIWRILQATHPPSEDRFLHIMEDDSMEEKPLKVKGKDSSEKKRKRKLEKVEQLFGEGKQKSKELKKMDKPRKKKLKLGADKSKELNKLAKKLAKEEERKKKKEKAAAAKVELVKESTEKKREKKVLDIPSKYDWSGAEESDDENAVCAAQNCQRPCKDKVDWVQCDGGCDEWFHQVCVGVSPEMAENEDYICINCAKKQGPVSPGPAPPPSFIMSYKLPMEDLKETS

Turning to `C=CC(=O)N1CCCN(c2cc(NCCC(=O)O)nc(-c3ccccn3)n2)CC1`, the IC50 in series [1] was determined as 39 µM; in series [2], 230 µM; in series [3], 71 µM. Further, the Ratio IC50 in series [4] was 1.5 to 1.8; in series [5], 3.2 to 3.6. For the same compound, the Kd in series [6] was determined as 6 µM.

For `CCOC(=O)CCNc1cc(N2CCc3ccccc3CC2)nc(-c2ccccn2)n1`, the inhibition result in [7] and in series [8] was “Active” each time.

In the case of `CC(C)OC(=O)c1ccnc2cc(C(OCCN3CCCCC3)c3cccc(N)c3)sc12` (configuration not stated), the remaining at 24 h, 10 µM in series [9] is 75%. For the same compound, the “growth inhibition (GI)” value in series [10] was “Active”. The compound further had a Peff in series [11] of 1018 ×10⁻⁶ cm/s.

As for `C=CS(=O)(=O)N1CCCN(c2cc(NCCC(=O)O)nc(-c3ccccn3)n2)CC1`, the IC50 in [1] was found to be 55 µM; in series [2] it was 290 µM; in series [3], 83 µM. For the same compound, the Ratio IC50 in series [4] lay within 1.5 to 1.8; in [5], 3.2 to 3.6. Besides, the Kd in series [6] amounted to 9 µM.

`CN1CCCC1CCOC(c1cc2nccc(C(=O)O)c2[nH]1)c1ccccc1Cl` (configuration not stated) came in with a Kd in series [6] of 0.15 µM.

With `O=C(O)CCNc1cc(N2CCc3ccccc3CC2)nc(-c2ccccn2)n1`, the 50% inhibitory concentration (IC50) in series [1] was determined as 69 µM; in [2] it was 400 µM; in series [3], 110 µM. The Ratio IC50 in series [4] fell in the range of 1.5 to 1.8; in [5] it was 3.2 to 3.6. This compound came in with an equilibrium dissociation constant (Kd) in [6] of 12 µM.

Regarding `CN1CCCC1CCOC(c1cc2nccc(C(=O)O)c2s1)c1ccccc1Cl` (configuration not stated), the IC50 in series [12] was found to be 2.2 µM. Besides, the Ratio IC50 in series [13] is 7. Also, the Kd in series [6] was found to be 0.26 µM.
